An excerpt weighted towards active compounds, which were near 1.5% of everything screened.
EBI2 block = EBI2 (human) antagonism; inhibition, % at 5 µM; EBI2 beta-arrestin recruitment, luminescence, 7a,25-OHC stimulated; hit rate 0.81% among 360,000; AID 651636; P32249; in the data active = inhibition above about 38%;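 note: enzyme fragment complementation signal reports receptor beta-arrestin coupling in cells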
APJ antag = APJ receptor antagonism; CHO-K1 APJ beta-arrestin complementation, luminescence; hit rate 0.32% among 330,000; inhibition, % at 20 µM; AID 2521;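 active = inhibition above about 40% at 20 µM, limit read from the data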;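 note: cells challenged with 10 nM apelin-13 agonist together with compound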
Target sequence (P35414 whole entry, looked up): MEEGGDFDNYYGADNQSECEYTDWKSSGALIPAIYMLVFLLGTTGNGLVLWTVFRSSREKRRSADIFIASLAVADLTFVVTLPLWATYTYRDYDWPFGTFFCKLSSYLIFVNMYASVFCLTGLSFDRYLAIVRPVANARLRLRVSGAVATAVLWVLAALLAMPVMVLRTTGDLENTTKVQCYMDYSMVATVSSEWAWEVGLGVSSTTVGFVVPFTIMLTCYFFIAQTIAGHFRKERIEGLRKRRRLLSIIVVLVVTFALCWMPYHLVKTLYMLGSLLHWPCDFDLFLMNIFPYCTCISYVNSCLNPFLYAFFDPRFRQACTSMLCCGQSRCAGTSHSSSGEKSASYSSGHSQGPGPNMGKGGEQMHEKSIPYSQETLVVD
CXCR6 inh = CXCR6 (human) receptor inhibition; O00574; CHO-K1 PathHunter CXCR6 beta-arrestin, luminescence; inhibition, % at 20 µM; hit rate 0.36% among 360,000; AID 602244; in the data active = inhibition above about 34%, passing the limit was not always enough;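 note: antagonist mode with CXCL16 agonist at 10 nM final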
Target sequence (O00574 whole entry, looked up): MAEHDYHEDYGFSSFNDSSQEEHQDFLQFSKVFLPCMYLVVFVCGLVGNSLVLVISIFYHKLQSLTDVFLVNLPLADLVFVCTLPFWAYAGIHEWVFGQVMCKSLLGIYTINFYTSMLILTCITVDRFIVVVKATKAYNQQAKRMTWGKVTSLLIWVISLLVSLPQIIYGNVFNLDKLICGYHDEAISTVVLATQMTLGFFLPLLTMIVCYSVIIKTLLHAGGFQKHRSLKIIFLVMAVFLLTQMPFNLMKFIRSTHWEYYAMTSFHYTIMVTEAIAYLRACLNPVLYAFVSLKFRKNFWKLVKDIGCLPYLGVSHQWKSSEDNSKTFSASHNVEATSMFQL
APJ agonist = agonists of human APJ apelin receptor; hit rate 0.11% among 330,000; activation, % at 20 µM; CHO-K1 APJ PathHunter beta-arrestin, luminescence; 0% DMSO wells, 100% apelin; P35414; AID 2520;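 active = activation more than six SD over the plate average, tested at 20 µM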
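Material: CHO-K1 APJ beta-arrestin complementation cell line; Input: cell density 1000 per well; Incubation: compound stimulation 90 min at 25 °C, detection 60 min; Signal: luminescence from split beta-galactosidase complementation, Galacton Star/Emerald II substrate; Controls: DMSO-only wells as negative, 10 nM Apelin-13 as positive control.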
CCR6 antag = blocks CCL20-driven beta-arrestin recruitment at human CCR6; P51684; CHO-K1 CCR6 PathHunter beta-arrestin, luminescence, CCL20-stimulated; inhibition, % at 20 µM; hit rate 0.49% among 340,000; AID 493098;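 active = compounds whose inhibition of the agonist-driven luminescence signal at 20 µM reaches about 50%, limit read from the data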;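 note: cells stimulated with CCL20 at 14 nM final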
EBI2 antag conf = confirmation of human EBI2 receptor antagonists; shares compounds with EBI2 block; EBI2 beta-arrestin luminescence, 7a,25-OHC antagonism; inhibition, % at 5 µM; hit rate 29% among 2,400;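 active = inhibition of at least 50%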
EBI2 agonist = activates EBI2, counter-screen for EBI2 antagonists. activation, % at 5 µM. shares compounds with EBI2 block. EBI2-expressing cells, agonist mode, luminescence, 60 min; 0% vehicle, 100% 7α,25-dihydroxycholesterol control. AID 652000. 2,400 tested, under 10 active;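 active = activation of at least 50%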
bGal counter = beta-galactosidase inhibition counter-screen | shares compounds with EBI2 block | purified beta-galactosidase, luminescent Galacton Star, 15 min | inhibition, % at 5 µM | hit rate 1% among 2,400 | AID 652176;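 active = replicate-average signal at least 3 plate SD below neutral wells, shown as high inhibition, flagging enzyme-inhibiting false positives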;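 note: higher means stronger loss of beta-gal luminescence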
Each line names hits and unclear results; the compound was inactive in the other large screens (follow-up assays come after a bar, where shown).

CCOc1ccc(NC(=S)Nc2cccc3cnccc23)cc1	EBI2 block 65.6 | EBI2 antag conf inactive | EBI2 agonist inactive | bGal counter inactive
COc1cc(/C=C(/C#N)C(=O)Nc2ccc(C)cc2)ccc1Oc1nc(Cl)ncc1F	EBI2 block 49.1 | EBI2 antag conf inactive | EBI2 agonist inactive | bGal counter inactive
O=C1C=C(c2ccc3c(c2)oc2ccccc23)C[C@@H](c2ccc(Cl)cc2)C1	EBI2 block 62.4 | EBI2 antag conf inactive | EBI2 agonist inactive | bGal counter inactive
COc1ccc(NC(=O)CCN2CCN(S(=O)(=O)c3ccc(OC)cc3)CC2)cc1	none
O=C(CSc1ccc(Cl)cc1)N1CCC(c2nc3ccccc3s2)CC1	EBI2 block 82.5 | EBI2 antag conf 66.4 | EBI2 agonist inactive | bGal counter inactive
CCCCNC(=O)C[C@@H]1C[C@@]2(C(=O)OC)CCCCC=C2N(Cc2cccc3ccccc23)C1=O	none (no result: APJ antag, APJ agonist, CCR6 antag)
CCCCCn1c(SCc2ccncc2)nc2cc(C(=O)NCc3ccco3)ccc2c1=O	EBI2 block 37.5 | EBI2 antag conf inactive | EBI2 agonist inactive | bGal counter inactive
Cc1ccc(OCC(=O)NCCC2=CCCCC2)cc1	none
Cc1ccc(S(=O)(=O)N2CCN(C(=O)COc3ccc(Br)cc3)CC2)cc1	EBI2 block 94 | EBI2 antag conf 72 | EBI2 agonist inactive | bGal counter inactive
Cc1cccc(C)c1NC(=O)C1C(c2ccccc2)=Nc2ccccc2N1C(=O)c1cnccn1 (configuration not stated)	none (no result: APJ antag, CXCR6 inh, APJ agonist, CCR6 antag)
CC(NC(=O)CCCOc1ccc(Cl)cc1)c1ccccc1 (configuration not stated)	EBI2 block 44.2 | EBI2 antag conf inactive | EBI2 agonist inactive | bGal counter inactive
Cc1ccc([C@H]2C[C@@H](O)[C@H](n3cc(COC(=O)c4ccccc4)nn3)CN2C(=O)c2cccs2)cc1	none (no result: APJ antag, APJ agonist, CCR6 antag)
CCc1nc2ccc(C(=O)NCCOc3ccc(OC)cc3)cn2c1N(CC)CCOC	EBI2 block 45.2 (no result: APJ antag, APJ agonist, CCR6 antag) | EBI2 antag conf inactive | EBI2 agonist inactive | bGal counter inactive
CCOc1cccc(NC(=O)c2ccc(S(=O)(=O)N(C)C)cc2)c1	EBI2 block 46.1 | EBI2 antag conf inactive | EBI2 agonist inactive | bGal counter inactive
COc1ccc(N(C(=O)Cn2nnc(-c3ccc(Cl)cc3)n2)C(C(=O)NCC2CCCO2)c2ccc(C)cc2)cc1 (configuration not stated)	EBI2 block 61.3 | EBI2 antag conf inactive | EBI2 agonist inactive | bGal counter inactive
CN1c2ccccc2C2(C)CCCC3=Cc4cccc([N+](=O)[O-])c4OC312 (configuration not stated)	EBI2 block 41 | EBI2 antag conf inactive | EBI2 agonist inactive | bGal counter inactive
CSc1ccc(C(=S)N2CCN(C(c3ccccc3)c3ccccc3)CC2)cc1	EBI2 block 83 | EBI2 antag conf inactive | EBI2 agonist inactive | bGal counter inactive
O=C(/C=C/c1ccc(Cl)c(Cl)c1)N1CCc2ccccc21	none
O=C(NCc1ccccc1)C1Cc2c(-c3ccc(Cl)cc3)ccnc2O1 (configuration not stated)	none (no result: APJ antag, APJ agonist, CCR6 antag)
Cc1cc(C)c(C#N)c(SCc2[nH]nc3c2C(c2ccc(F)cc2)C(C#N)=C(N)O3)n1 (configuration not stated)	EBI2 block 83.5 | EBI2 antag conf 56.5 | EBI2 agonist inactive | bGal counter inactive
CC1(C(=O)NS(=O)(=O)c2ccc(C#N)cc2)CCN1C(=O)C1(c2ccccc2)CC1 (configuration not stated)	none (no result: APJ antag, APJ agonist, CCR6 antag)
CCCNC(=O)c1cc2c(c(-c3cccc(-c4ccc(F)cc4)c3)n1)[C@H](CCO)N(S(=O)C(C)(C)C)C2 (some centres not stated)	EBI2 block 61 (no result: APJ antag, APJ agonist, CCR6 antag) | EBI2 antag conf inactive | EBI2 agonist inactive | bGal counter inactive
C[C@H]1CN([C@@H](C)CO)S(=O)(=O)c2ccc(C#Cc3cccnc3)cc2O[C@@H]1CN(C)C(=O)Nc1ccc2c(c1)OCO2	none (no result: APJ antag, APJ agonist, CCR6 antag)
COc1cc(/C=N/NC(=O)COc2cccc(F)c2)ccc1OS(=O)(=O)c1ccc(C)cc1	none
Cc1cc(C(=O)CSc2nc(N)cc(=O)[nH]2)c(C)n1CC1CCCO1 (configuration not stated)	none
CCCCNC(=O)C1(C)CCCCN1C(=O)c1oc2ccccc2c1C (configuration not stated)	none (no result: APJ antag, APJ agonist, CCR6 antag)
COCOc1cccc(CN2CCC2(C)C(=O)Nc2ccc(OC)c(OC)c2)c1 (configuration not stated)	none (no result: APJ antag, APJ agonist, CCR6 antag)
COc1ccccc1N1C(=O)CC(Sc2nccc(C)n2)C1=O (configuration not stated)	none
C/C(=N/Nc1ccc([N+](=O)[O-])cc1)c1ccc(C)cc1C	none
CCOc1cc(/C=N/NC(=O)c2nnn(-c3nonc3N)c2C)ccc1OCc1ccc(C)cc1	EBI2 block 54 (no result: APJ antag, APJ agonist, CCR6 antag) | EBI2 antag conf 51 | EBI2 agonist inactive | bGal counter inactive
CCOC(=O)Nc1ccc2c(CN3CCN(S(=O)(=O)c4ccccc4F)CC3)cc(=O)oc2c1	none
COc1ccc(/C=C/C(=O)Nc2ccc(OC)nc2)cc1	EBI2 block 44 | EBI2 antag conf inactive | EBI2 agonist inactive | bGal counter inactive
CCOC(=O)N1CCN(C(=O)COc2ccc(Cl)c(C)c2)CC1	EBI2 block 86.3 | EBI2 antag conf 54.2 | EBI2 agonist inactive | bGal counter inactive
COc1ccccc1CNC(=O)CSc1ccc(Br)cc1	EBI2 block 45 | EBI2 antag conf inactive | EBI2 agonist inactive | bGal counter inactive
Cn1cc(C(C[N+](=O)[O-])c2ccccc2)c2ccccc21 (configuration not stated)	none
O=C(COc1ccc2ccccc2c1)N1CCN(C(=O)c2ccco2)CC1	EBI2 block 72.5 | EBI2 antag conf inactive | EBI2 agonist inactive | bGal counter inactive
O=C(NCC1CCCCC1)c1cc(-c2cc(F)ccc2OCC2CCCO2)n[nH]1 (configuration not stated)	none (no result: APJ antag, APJ agonist, CCR6 antag)
CCOC(=O)c1ccc(Nc2cc(C)nc(-c3ccccc3)n2)cc1	EBI2 block 57 | EBI2 antag conf inactive | EBI2 agonist inactive | bGal counter inactive
COCOCCn1cc(CN2CCS(=O)(=O)N(Cc3ccc(-c4ccc(Cl)c(Cl)c4)cc3)C(C(C)C)C2=O)nn1 (configuration not stated)	none (no result: APJ antag, APJ agonist, CCR6 antag)
CC(C)(C)S(=O)N1Cc2cc(C(=O)N3CCc4ccccc4C3)nc(-c3cccc(-c4cccnc4)c3)c2[C@@H]1CCO (some centres not stated)	none (no result: APJ antag, APJ agonist, CCR6 antag)
CCN1CCN(c2cc(C)c3cc(NC(=O)CCC(=O)Nc4ccc(OC)c(OC)c4)ccc3n2)CC1	none
COc1cccc(C(C(=O)NC2CCCCC2)N(C(=O)c2cccs2)c2ccc3c(c2)OCO3)c1 (configuration not stated)	EBI2 block 48.4 | EBI2 antag conf inactive | EBI2 agonist inactive | bGal counter inactive
CSc1ccc(CN2CCC(C)(Oc3ccc(-n4ccnc4)cc3)C2)cc1 (configuration not stated)	none (no result: APJ antag, APJ agonist, CCR6 antag)
COc1cccc(OC)c1C(=O)N1CCN(C(=O)c2ccc(-c3ccccc3)cc2)CC1	EBI2 block 78.5 | EBI2 antag conf inactive | EBI2 agonist inactive | bGal counter inactive
O=C(COC(=O)c1ccco1)Nc1cc(S(=O)(=O)N2CCCCC2)ccc1Cl	none
Cc1cccc(C)c1NC(=O)C1C(c2ccc3c(c2)OCO3)=Nc2ccccc2N1C(=O)c1cccc2ccccc12 (configuration not stated)	none (no result: APJ antag, CXCR6 inh, APJ agonist, CCR6 antag)
